Laboratory results published in the EternaBench riboswitch data.

Test system: MS2 coat protein
Assay: apparent Kd, MS2 coat protein; higher = weaker binding; RNA-MaP array; FMN 200 µM where present
In short: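 Two titrations, one without ligand and one with constant ligand, were run with SNAP-549-labelled MS2 coat protein from 0.7 or 1.5 nM, doubling to 3 µM. The targets were designs transcribed by stalled E. coli RNA polymerase on Illumina sequencing-chip clusters, in 100 mM Tris-HCl pH 7.5, 80 mM KCl, 4 mM MgCl2, BSA, DTT, yeast tRNA and Tween-20. The apparent Kd is the median of filtered per-cluster binding-curve fits, with green signal normalised to red-channel RNA signal and control-cluster median Fmax.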

[1] = designed as: OFF switch for flavin mononucleotide, no ligand
[2] = ligand present: flavin mononucleotide, designed as: OFF switch for flavin mononucleotide
[3] = designed as: ON switch for flavin mononucleotide, no ligand
[4] = ligand present: flavin mononucleotide, designed as: ON switch for flavin mononucleotide

| Sequence | apparent Kd [1] | apparent Kd [2] | apparent Kd [3] | apparent Kd [4] |
| --- | --- | --- | --- | --- |
| UGUGUUAUAGGAUAUACGGGUAUGUGAAUCUCUCCAUCGGUACAUGAGGAUCACCCAUGUAGAAGGAUAAGGUA | 0.0357 µM | 0.0808 µM | – | – |
| UGUUAAUAAGAGAAGGAGGACUUCAUGAGGAUCACCCAUGUGUUAGUACUUAGGAUAUUUAAUAACAUGAGGAUCACCCAUGUC | – | – | 0.0452 µM | 0.0404 µM |
| UGUUCUAUGUAGAAGGCCCAUAUCUGUACUUAGGGAGGAUAUACAUGAGGAUCACCCAUGUGUAGAGCUGGUGGACUGGUCAGC | 0.0165 µM | 0.0372 µM | – | – |
| UGUUGUAUUACAGGAUAUCUAGUAUGUUUAUUUAGAGAAGGGUAUUCACAUGAGGAUCACCCAUGUAUAUACGAGGAAGUUGUG | – | – | 0.0391 µM | 0.0425 µM |
| UGUUGUAUUACAGGAUAUCUAGUAUUUUCAUUUAGAGAAGGGUAUUCACAUGAGGAUCACCCAUGUAUAUACGAGGAAGUUGUG | – | – | 0.0437 µM | 0.0454 µM |
| UGUUGUAUUACAGGAUAUCUAGUGUUUUUAUUUAGAGAAGGGUAUUCACAUGAGGAUCACCCAUGUAUAUACGAGGAAGUUGUG | – | – | 0.0559 µM | 0.0612 µM |
| UGUUGUAUUACAGGAUAUCUAUGAUUUAUAUUUAGAGAAGGGUAUUCACAUGAGGAUCACCCAUGUAUAUACGAGGAAGUUGUG | – | – | 0.0487 µM | 0.0559 µM |
| UGUUGUAUUACAGGAUAUCUAUUAAUUUUAUUUAGAGAAGGGUAUUCACAUGAGGAUCACCCAUGUAUAUACGAGGAAGUUGUG | – | – | 0.0537 µM | 0.0571 µM |
| UGUUGUAUUACAGGAUAUCUAUUAGUUAUAUUUAGAGAAGGGUAUUCACAUGAGGAUCACCCAUGUAUAUACGAGGAAGUUGUG | – | – | 0.0546 µM | 0.0619 µM |
| UGUUGUAUUACAGGAUAUCUAUUAUUUUUAUUUAGAGAAGGGUAUUCACAUGAGGAUCACCCAUGUAUAUACGAGGAAGUUGUG | – | – | 0.0527 µM | 0.0589 µM |
| UGUUGUAUUACAGGAUAUCUAUUGUUGUUAUUUAGAGAAGGGUAUUCACAUGAGGAUCACCCAUGUAUAUACGAGGAAGUUGUG | – | – | 0.056 µM | 0.0566 µM |
| UGUUGUAUUACAGGAUAUCUAUUGUUUUAAUUUAGAGAAGGGUAUUCACAUGAGGAUCACCCAUGUAUAUACGAGGAAGUUGUG | – | – | 0.054 µM | 0.061 µM |
| UGUUGUAUUACAGGAUAUCUAUUGUUUUUAUAUAGAGAAGGGUAUUCACAUGAGGAUCACCCAUGUAUAUACGAGGAAGUUGUG | – | – | 0.0411 µM | 0.0458 µM |
| UGUUGUUCAGGAUAUGAUGUAUAAUACAUGAGGAUCACCCAUGUAGAUCCUGAAUUGGCGUCAGAAGGGAAUGUUG | 0.0193 µM | 0.0219 µM | – | – |
| UUAAAUCAUGUAGGAUAUGCAUGGCGAAGCUACGCAGAAGGACAUGAGGAUCACCCAUGUGCUAGCUACCGGAUACGGUGGCAA | 0.0607 µM | 0.264 µM | – | – |
| UUAAAUCAUGUAGGAUAUGCAUGGCGAAGCUACGCAGAAGGACAUGAGGAUCACCCAUGUUAUAGCGUCUGAGAACAGAUGCAA | 0.0828 µM | 0.264 µM | – | – |
| UUAAAUCAUGUAGGAUAUGCAUGGCGAAGCUACGCAGAAGGACAUGAGGAUCACCCAUGUUAUAGCUACCCAGAUCGGUGGCAA | 0.0902 µM | 0.237 µM | – | – |
| UUAAAUCAUGUAGGAUAUGCAUGGCGAAGCUACGCAGAAGGACAUGAGGAUCACCCAUGUUAUAGCUAGCCAGUUCGCUGGCAA | 0.0236 µM | 0.164 µM | – | – |
| UUAAAUCGAAACAUGAGGAUCACCCAUGUGUUGUAAUUAAUAUAGGAUAUGUGUAUACUUUUAUAAUAGAAGGAUGAUAAUACU | – | – | 0.0174 µM | 0.0121 µM |
| UUAACUCAUGUAGGAUAUGCAUGGCGAAGCUACGCAGAAGGACAUGAGGAUCACCCAUGUUCUAGCUACCGAGUUCGGUGGCAA | 0.092 µM | 0.272 µM | – | – |
| UUAAUCUGAACAUGAGGAUCACCCAUGUAUCUUACCUUAGGACAGGAUAUAGAUGUUAAGAAUUACUAGAAGGGUCAGUAUAUU | – | – | 0.0425 µM | 0.0359 µM |
| UUAAUGUGAGGAUAUCAGGUGUGCUAGCGUACUGGUACAUCUGAGAAGGCACAUGAGGAUCACCCAUGUUCCUG | 0.0221 µM | 0.0776 µM | – | – |
| UUAAUUAUACAAGGAUAUCUAUUGUAGUUUCGACUAACAUGAGGAUCACCCAUGUAAAUAUGUUAAGAGAAGGUGUAUUUUAAA | – | – | 0.0455 µM | 0.0303 µM |
| UUAAUUAUACAAGGAUAUCUAUUGUUGUUUCGACAUACAUGAGGAUCACCCAUGUUAGUAUGUUUAGAGAAGGUGUAUUUUCAG | – | – | 0.029 µM | 0.0257 µM |
| UUAAUUUAAUGAUAUUAUGACAUUAGAAGGCUGUACAUGUUGAUACAUGAGGAUCACCCAUGUAUAGAGGAUAUAGACAAUUUU | 0.0332 µM | 0.089 µM | – | – |
| UUAAUUUGGUGAUAUUAUGACAUUAGAAGGCUGUACAUGUUGAUACAUGAGGAUCACCCAUGUAUAGAGGAUAUAGACAAUUUU | 0.048 µM | 0.105 µM | – | – |
| UUACAGCACGGGUAGGAUAUGUAGGGUGGUACAUGAGGAUCACCCAUGUAUCCACCCUUCUAACGGCAGAAGGGCCUGUCGCUGC | – | – | 0.0318 µM | 0.0209 µM |

| Sequence | apparent Kd [1] | apparent Kd [2] | apparent Kd [3] | apparent Kd [4] |
| --- | --- | --- | --- | --- |
| UUACAGUGCGGGUAGGAUAUGUAGGGUGGUACAUGAGGAUCACCCAUGUAUCCACCCUUCGACCGGCAGAAGGGCCUGUCACUAC | – | – | 0.0171 µM | 0.0205 µM |
| UUACAUACAAAGGUACAUGAGGAUCACCCAUGUUUAUUGGGAAGAAGGGUAACAGUAUUACAUAUAUAGGAUAUUUCACAAAUG | – | – | 0.0906 µM | 0.0698 µM |
| UUACUACAUGAGGAUCACCCAUGUCAGGAUAUUGGAUAUGCCUUGGAAUACGUGUUUACAAGAAGGGACUAUAU | 0.0234 µM | 0.0214 µM | – | – |
| UUACUACAUGAGGAUCACCCAUGUCAGGAUAUUGUAUAUACCUUGGAAUACGUGUCUACAAGAAGGGACUAUAU | 0.0237 µM | 0.0225 µM | – | – |
| UUACUACAUGAGGAUCACCCAUGUCAGGAUAUUGUCUAUACUUUGGAAUAUGUGUCGACAAGAAGGGACUAUAU | 0.0235 µM | 0.0399 µM | – | – |
| UUAGAAAUGUUAGGAUAUUAAUAUUUUUUUAGUAUGAUCUACAUGAGGAUCACCCAUGUUAAAAUUAAGAAGGAACAUUUUAUU | 0.0697 µM | 0.0569 µM | – | – |
| UUAGAAUUGUUAGGAUAUUAAUUAUUUUUUAGUAUGAUCUACAUGAGGAUCACCCAUGUUAAAUAUAAGAAGGAACGUUAUAUU | 0.0636 µM | 0.0636 µM | – | – |
| UUAGAGGAUUGAGGAUAUGCAGAGAGAUUAUGCGCGUCGCGCACAUGAGGAUCACCCAUGUAAGAGCAGAAGGUAACUAUGAUC | 0.0243 µM | 0.0218 µM | – | – |
| UUAGGAGUUGUAGGAUAUCGGAUAGAAUGUAAACGAGAAGGACAUGAGGAUCACCCAUGUAUUGAAGAGAAGAGAGAGAGAGAG | 0.0245 µM | 0.0211 µM | – | – |
| UUAUAUAAGGUGUAGCUAGACAUGCAAGAAGGGUGAAGAACAUGAGGAUCACCCAUGUAGACGGUACAGGAUAUUGAUUGACGA | – | – | 0.34 µM | 0.166 µM |
| UUAUGAGAGCAGGAUAUCUUAUAUGUGUAUUAAAGAGAAGGGCUCACAUGAGGAUCACCCAUGUGGUCCUAGAU | 0.0442 µM | 0.309 µM | – | – |
| UUAUGAGCGAUAGGAUAUACUGAGAUUGAAUGGGUAGAAGGAUCGAUCGUGUAGAAGACAUGAGGAUCACCCAUGUUACGGGCC | – | – | 0.097 µM | 0.218 µM |
| UUAUGAUAGAUAGGAUAUACAUUGGAUUUAAAAGUAGAAGGAUCAAGUGGGAAAUGAACAUGAGGAUCACCCAUGUAAUAGGUU | – | – | 0.109 µM | 0.0786 µM |
| UUAUGAUAGAUAGGAUAUACUAUGGUUUAAGAAGUAGAAGGAUCAAUUGGGAAAUGUACAUGAGGAUCACCCAUGUUAUAGGUU | – | – | 0.0371 µM | 0.0337 µM |
| UUAUGCUUUGAGAAGGUUCAAACUACAUAUUGCGCACAUGAGGAUCACCCAUGUUGGUGAAUAAGAAAGGAUAUUAGACUGUGC | 0.267 µM | 0.165 µM | – | – |
| UUAUGGUUCAAGAAGGAUGUAUUUGACUUAUACAUAGGAUAUUGUUAAAUUGAUAAUUAAUGUAACAUGAGGAUCACCCAUGUA | – | – | 0.0081 µM | 0.00739 µM |
| UUAUGUUAUGUAGGAUAUCACUUUAAUUGAUUAAUAUAUGAAUAUAGAAUUUGAGAAGGACAUUUACAUGAGGAUCACCCAUGU | 0.0123 µM | 0.0085 µM | – | – |
| UUAUGUUUUGUAGGAUAUCAUUAGUUAUGUAUUUUAAUUGAAAUUUAGAUAUGAGAAGGACAUUUACAUGAGGAUCACCCAUGU | 0.0174 µM | 0.0111 µM | – | – |
| UUAUUAUAUGUAGGAUAUGCAUAUUAUUAUUAUGCAGAAGGACAUGAGGAUCACCCAUGUAUAUUAUUAUUAUAUAUUAUAUAU | 0.0301 µM | 0.0537 µM | – | – |
| UUAUUAUAUGUAGGAUAUGCAUAUUAUUAUUGUGCAGAAGGACAUGAGGAUCACCCAUGUAUACUAUUAUUAUAUAUUAUAUAU | 0.0108 µM | 0.0136 µM | – | – |
| UUAUUGGGACAGAAGGGCAUUUACAUGAGGAUCACCCAUGUGUAUAGUUGCAGGAUAUGUAUUACAUGUGAAUCAUCAAAGUGC | – | – | 0.0755 µM | 0.0255 µM |
| UUAUUUUGUCAAGGAUAUGUAAUAUAGAUUAGAAAACAUGAGGAUCACCCAUGUAUAUGGUGGGAACAGAAGGUGAAUGGUUUA | 0.196 µM | 0.161 µM | – | – |
| UUAUUUUUUGAGGAUAUGCGACGUUUUUUCGUCGUAGAAGGCGAUACAUGAGGAUCACCCAUGUUUAUGGGCAU | 0.0897 µM | 0.157 µM | – | – |
| UUCAAUCACAUAGGAUAUAGAAUAAUAAUUUUUUACAUGAGGAUCACCCAUGUUUUAUUGGGUUUCUAGAAGGAUGAGUUAUUA | – | – | 0.524 µM | 0.3 µM |
| UUCAGCGAUCAAGGAUAUCUAUAUUCAUGAGGACAUGAGGAUCACCCAUGUUGAUUACCCAUGAGGGAGAAGGUGGACAUGAGG | – | – | 0.0401 µM | 0.0235 µM |
| UUCAUGUGAGGAUAUGUGAUCUGCUUUCUGUUUAGAUGAUCACAGAAGGCACAUGAGGAUCACCCAUGUAGAUC | – | 0.0226 µM | – | – |
| UUCAUUAACAUGAGGAUCACCCAUGUUGGCCAGUCUCACACCAGAAGGCACGUUGAGCACAUCAGUGAGGAUAUGGGUGACAUA | – | – | 0.331 µM | 0.091 µM |
